Assay outcomes as filed in PubChem.
Runt-CBFb FRET: inhibitors of human RUNX1 Runt domain binding to CBFb. Q01196+Q13951. Cerulean-Runt/Venus-CBFb FRET ratio 530/480, 1 h. inhibition, % at 20 µM. actives 0.46% (n = 220,000);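 active = inhibition over about 50% at 20 µM in the single-dose screen, limit read from the data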;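 note: 0% = DMSO wells and 100% = excess unlabeled CBFb competitor control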
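System: Cerulean-labeled Runt domain protein | Quantity: 100 nM of each labeled protein | Schedule: 1 h compound exposure, room temperature | Detection: Fluorescence energy transfer, 422 nm excitation, 530/480 nm emission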
EBV gp42 block: EBV gp42 inhibition. Q1HVG2. Fluorescence polarization binding assay, mP read-out. inhibition, % (tested at 21.74 µM). actives 0.42% (n = 220,000). AID 1085
Runt-SMMHC FRET: blocks binding of human RUNX1 Runt domain to CBFb-SMMHC; actives 0.74% (n = 220,000); inhibition, % at 20 µM; Cerulean-Runt/Venus-CBFb-SMMHC FRET ratio 530/480, 1 h; AID 1434;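 active = mean inhibition across duplicate retests at 20 µM reaching about 50%, limit read from the data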;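 note: 0% = DMSO wells and 100% = wells with excess untagged CBFb-SMMHC; inhibitors lower the FRET ratio by blocking Runt binding to CBFb-SMMHC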
RanGTP-Impb inh: inhibitors of RanGTP-importin-beta interaction, primary screen, biochemical, FRET, CFP-Ran, YFP-importin-beta, homogeneous. inhibition, % (no concentration beside the values). cell-free CFP-Ran/YFP-importin-beta FRET ratio. actives 1.1% (n = 300,000);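 active = more than half of the replicate wells show a fall in the fluorescence ratio signal beyond about 16%, limit read from the data, passing the limit was not always enough; inconclusive = exactly half of the replicate wells pass the set limit; inactive = fewer than half of replicates pass the limit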;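 note: 0% = DMSO wells and 100% = Ran loaded with GDP instead of GTP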
PKD1 kinase inh: blocks activity of human protein kinase D1; Q15139; PKD1 kinase fluorescence polarization assay; inhibition, % (no concentration beside the values); actives 0.056% (n = 200,000)
MEX-5 binding: C. elegans MEX-5 TCR-2 RNA binding activity | AID 1832 | actives 0.38% (n = 300,000) | activity score (negative = inhibition of binding), % at 10 µM | Q9XUB2 | MEX-5/FITC-TCR2 RNA binding, fluorescence polarization; hits give low values;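 active = inhibition past about -25% in most replicates, and total fluorescence under double the plate's negative control median, limit read from the data; inconclusive = replicates evenly split on the limit, or fluorescence at least double controls; inactive = too little inhibition in most replicates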;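 note: 0% = DMSO and -100% = 5 µM competing unlabeled TCR2 RNA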
Target sequence (Q9XUB2 whole entry, looked up): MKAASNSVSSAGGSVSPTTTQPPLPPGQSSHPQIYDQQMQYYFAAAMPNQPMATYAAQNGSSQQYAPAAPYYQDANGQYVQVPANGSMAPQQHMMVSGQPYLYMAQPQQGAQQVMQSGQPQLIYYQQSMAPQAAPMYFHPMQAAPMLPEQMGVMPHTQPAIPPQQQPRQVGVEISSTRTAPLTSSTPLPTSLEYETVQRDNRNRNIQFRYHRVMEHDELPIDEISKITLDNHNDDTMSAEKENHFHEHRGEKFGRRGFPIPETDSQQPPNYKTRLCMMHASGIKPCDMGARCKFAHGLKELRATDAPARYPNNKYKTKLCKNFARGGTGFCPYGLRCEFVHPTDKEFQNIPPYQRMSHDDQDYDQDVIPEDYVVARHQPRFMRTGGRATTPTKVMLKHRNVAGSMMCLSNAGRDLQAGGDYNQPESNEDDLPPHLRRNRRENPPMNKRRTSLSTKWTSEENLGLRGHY
The depositor's hits bear a star; u = inconclusive; x = no result shown. A selection: hits, their analogues and other compounds. The true share with any hit is near 2%. Cut-off read from the data, not from the text of the source, unless noted: active = inhibition above about 50%; inactive = the rest.

SMILES	Runt-CBFb FRET	EBV gp42 block	Runt-SMMHC FRET	RanGTP-Impb inh	PKD1 kinase inh	MEX-5 binding
N#C/C(=C\C1=C(N2CCOCC2)C(=C\c2ccc(Cl)cc2)/CC1)C(=O)Nc1ccccc1F	8	124*	-7	0	-3	-3
CCCCC(Sc1nc(C)c(Cc2ccccc2)c(=O)[nH]1)C(=O)O (stereo not drawn)	x	x	x	u	x	2
CCN(CC)c1ccc(/C=C(\C#N)c2ccccn2)cc1	-21	-69	-45	45*	-22	-6
COc1ccc(S(=O)(=O)NCC(=O)N(CC(=O)NCc2ccco2)C2CCCC2)cc1	x	x	x	1	x	-1
Cc1cc(-c2nc3c4c5c(sc4[nH]c(=O)n3n2)CCC5)c(C)o1	31	60*	38	-4	-7	-11
Cn1cc(/C=N/n2cnc3scc(-c4ccc(Cl)cc4)c3c2=O)c2ccccc21	1	6	1	-3	-9	-28*
Cc1cc2nc3ccc(N(C)C)cc3nc2cc1N	x	x	x	-1	x	-28*
CC1CCN(Cc2cc(=O)oc3cc(O)c(Cl)cc23)CC1	x	x	x	118*	x	-7
Cc1cc(-c2nnc(CSc3nnc(NC(=O)c4ccc(C(C)(C)C)cc4)s3)o2)ccc1[N+](=O)[O-]	-3	-9	0	-1	x	-2
COC(=O)C1=C(C)N(CCc2cc(OC)c(OC)c(OC)c2)C(=O)N[C@H]1c1ccc(Br)cc1	-3	3	3	6	4	-1
Cc1ccc(OCCCCNC(C)c2ccccc2)c(C)c1 (stereo not drawn)	x	x	x	-1	x	-3
O=C(CSC1=NS(=O)(=O)c2cc(F)ccc2N1)Nc1cccc(F)c1	x	x	x	-1	x	0
Cc1ccc(-n2c([S-])c(C(=O)Nc3ccc(OC(F)F)cc3)[n+]3ccc(C(=O)NCCO)cc23)cc1C	13	-22	15	8	0	-3
CNC(=O)/C(C#N)=C/c1c(N2CCN(c3ccccc3)CC2)nc2c(C)cccn2c1=O	x	x	x	19*	x	-3
C=CCn1c(=O)[nH]c2nc3cc(N=CN(C)C)c(C)cc3nc2c1=O	-326	118*	-110	-133	x	-51*
CN1CCc2cccc3c2C1Cc1ccc(O)c(O)c1-3 (stereo not drawn)	x	x	x	3	x	-83*
C=CCn1c(O)c(N=NC(=O)CNC(=O)/C=C/c2ccc(OC)cc2)c2ccccc21	-5	-10	1	2	x	-6
COc1ccc(/C=N/Nc2cc(C)nc3ccc(OC)cc23)c(OC)c1	x	x	x	20*	x	2
Cc1nnc(NC(=O)c2sc3nc(-c4cccs4)cc(C(F)(F)F)c3c2N)s1	-76	-18	-268	1	-4	-5
CCCn1c(O)c(N=Nc2ccc3ccccc3n2)c2ccccc21	-23	63*	-57	-8	-8	-8
Cc1ccc2nc(SCC(=O)Nc3nonc3C)[nH]c2c1	x	x	x	0	x	6
Cn1c2ccccc2c(=O)c2ccc(C#CC3(N)CCCCC3)cc21	x	x	x	163*	x	0
O=C/C(=C\Nc1ccc(S(=O)(=O)CCO)cc1)c1nc2cc(Cl)ccc2o1	-4	-2	-6	22*	4	-4
N=c1c(C(=O)NC2CCCC2)cc2c(=O)n3ccccc3nc2n1C1CCCC1	11	-11	-21	182*	9	-19
Cc1cc(Cl)ccc1C(=O)C1CCCN(C(=O)c2cncs2)C1 (stereo not drawn)	x	x	x	-5	x	0
SMILES	Runt-CBFb FRET	EBV gp42 block	Runt-SMMHC FRET	RanGTP-Impb inh	PKD1 kinase inh	MEX-5 binding
O=C(COc1ccccc1)NCC(=O)Nc1ccncc1	x	x	x	2	x	-2
CC(=O)c1c(N2CCN(c3ccccc3)CC2)nc(=S)n(-c2ccccc2)c1C	-1	-10	-38	2	-1	-4
CN(Cc1cc(=O)n2ccsc2n1)C1CCCCC1	1	-12	-2	-1	-3	1
Cn1c(NC(=O)c2ccc(C(C)(C)C)cc2)cc(=O)n(C)c1=O	-1	-8	-3	x	6	x
CC(C)C(=O)NC(=S)Nc1sc2c(c1C(N)=O)CCCC2	17	9	4	-2	-9	-2
CC(=O)Oc1ccc2c(c1)Oc1cc(OC(C)=O)ccc1C21OC(=O)c2ccccc21	-5	95*	-11	x	-37	x
CCOc1cc(NS(=O)(=O)c2ccc(NC(C)=O)cc2)c(OCC)cc1NC(=O)C(C)C	3	-4	8	18*	7	-2
Cc1cc(C)c(S(=O)(=O)Nc2ccccc2C(=O)OCC(=O)NCc2ccccc2)c(C)c1	-2	-2	6	1	1	3
O=C(Cn1c(CCCO)nc2ccccc21)Nc1ccccc1-c1ccccc1	x	x	x	2	x	-1
O=C(N/N=C/c1ccc([N+](=O)[O-])o1)c1cc2c(ccc3ccccc32)o1	-3	60*	-14	x	-3	x
CCCn1c(=N)c(C(=O)NC2CCCC2)cc2c(=O)n3cccc(C)c3nc21	5	-16	83*	198*	0	-19
COCCCn1c(=N)c(C(=O)NC2CCCCC2)cc2c(=O)n3ccccc3nc21	5	-10	83*	192*	-1	-2
CCc1cc[n+](-c2nc([O-])sc2C=O)cc1	-42	87*	-92	-64	-3	-50*
Nc1nc(-c2ccccc2)cn1N	-2	-21	-11	4	7	2
CCCc1cc(NC(=O)CCl)n(-c2ccccc2)n1	2	6	-2	-1	-7	0
O=[N+]([O-])c1cc(C(F)(F)F)ccc1NCC1CCCO1 (stereo not drawn)	x	x	x	-6	x	12
CC(=O)CSc1nc(N)c(C#N)c(-c2cccs2)c1C#N	0	1	-2	-1	-6	-2
CC1CCc2nc3ccc(S(=O)(=O)N4CCC(C(=O)NCc5ccccc5Cl)CC4)cc3c(C(=O)O)c2C1 (stereo not drawn)	x	x	x	22*	x	0
CSCC(C)N1CCC(Oc2cccc(C(=O)NCc3ccccn3)c2)CC1 (stereo not drawn)	x	x	x	30*	x	-29*
CCNc1cccc2c1C(=O)N(C)C2=O	-211	160*	-134	-159	7	0
O=c1nc2c(O)cccn2c2c1c(=O)[nH]c1ccccc12	5	104*	8	-183	7	-26*
COC(=O)c1ccc2c(c1O)C(=O)c1ccccc1C2=O	1	8	-14	-5	1	-1
CC(=O)Nc1ccc(/C=C/C(=O)c2ccc3c(c2)OCCO3)cc1	x	x	x	-4	x	-53*
C=CCn1c(=O)/c(=C/c2ccc(O)cc2)s/c1=C(/C#N)c1nnc2n1CCCCC2	-131	-135	-101	x	1	x
